{"data": "Published values pooled from the literature", "CDK7": "Cyclin-dependent kinase 7 (CDK7, Homo sapiens, UniProt P50613)", "CDK7 with cyclin H": "Cyclin-dependent kinase 7, with cyclin H (CDK7, Homo sapiens, UniProt P50613)", "note": "Lines come from different studies, so protocols differ."}
{"SMILES": "CN(C)C(=O)Cn1cc(-c2nc([C@@](C)(c3ccc(-c4cnc(N)nc4)cc3)C3CC3)no2)cn1", "target": "CDK7", "test": "cell-free assay, competition with immobilised ligand", "setting": "1 µM", "quantity": "remaining binding", "value": "59%"}
{"SMILES": "O=C1C[C@@H](c2ccc(O)cc2)Oc2cc(O)cc(O)c21", "target": "CDK7 with cyclin H", "test": "enzyme activity, inhibitor, ADP detection", "setting": "10 µM", "quantity": "inhibition", "value": "3.7%"}
{"SMILES": "C[C@@H]1CN(c2cc(-c3n[nH]c4ccc(OC5(C)CC5)cc34)ncn2)C[C@H](C)O1", "target": "CDK7", "test": "cell-free assay, competition with immobilised ligand", "setting": "0.1 µM", "quantity": "remaining binding", "value": "56%"}
{"SMILES": "CNC(=O)c1cc(Oc2ccc(NC(=O)Nc3ccc(Cl)c(C(F)(F)F)c3)cc2)ccn1", "target": "CDK7 with cyclin H", "test": "enzyme activity, inhibitor", "setting": "10 µM", "quantity": "inhibition", "value": "-36%"}
{"SMILES": "O=C(NCc1ncc(C(F)(F)F)cc1Cl)c1ccc2c(c1)C1(CCS(=O)(=O)CC1)[C@@H](C1CC1)N2S(=O)(=O)c1ccc(F)cc1", "target": "CDK7", "test": "cell-free assay, competition with immobilised ligand", "setting": "1 µM", "quantity": "remaining binding", "value": "56%"}
{"SMILES": "Cc1ccc(Nc2nccc(N(C)c3ccc4c(C)n(C)nc4c3)n2)cc1S(N)(=O)=O", "target": "CDK7 with cyclin H", "test": "enzyme activity, inhibitor", "setting": "0.3 µM", "quantity": "inhibition", "value": "8%"}
{"SMILES": "O=C(Nc1cnn(-c2csc(C(=O)NC3COC3)c2)c1)Nc1c(F)cccc1Cl", "target": "CDK7 with cyclin H", "test": "enzyme activity, inhibitor", "setting": "5 µM", "quantity": "remaining activity", "value": "95.8%"}
{"SMILES": "Cc1nc(Cc2cccc(C(F)(F)F)c2)sc1-c1ccc(C(N)=O)nc1", "target": "CDK7", "test": "cell-free assay, competition with immobilised ligand", "setting": "1 µM", "quantity": "remaining binding", "value": "90%"}
{"SMILES": "CCCOc1ccc(OC)c(F)c1C(=O)c1ccc(C(=O)N[C@@H]2CNC[C@H]2NC(=O)c2ccc3[nH]ncc3c2)cc1", "target": "CDK7", "test": "enzyme activity, inhibitor", "setting": "10 µM", "quantity": "remaining activity", "value": "13%"}
{"SMILES": "Oc1ccc(-c2nc(-c3ccncc3)c(-c3ccc(F)cc3)[nH]2)cc1", "target": "CDK7 with cyclin H", "test": "cell-free assay", "setting": "0.5 µM", "quantity": "remaining signal", "value": "99.4%"}
{"SMILES": "CO[C@@H](C)c1c(Nc2ccc([C@H](N(C)C(=O)C3CCS(=O)(=O)CC3)C(F)(F)F)cc2)cnc2cc(Cl)nn12", "target": "CDK7", "test": "cell-free assay, competition with immobilised ligand", "setting": "1 µM", "quantity": "remaining binding", "value": "100%"}
{"SMILES": "COc1c2c(cc3oc(-c4ccccc4)cc(=O)c13)OCO2", "target": "CDK7 with cyclin H", "test": "enzyme activity, inhibitor, ADP detection", "setting": "10 µM", "quantity": "inhibition", "value": "94.4%"}
{"SMILES": "CCN(CC)c1ccc(C2=NNC(=O)CC2C)cc1[N+](=O)[O-] (centres unmarked)", "target": "CDK7", "test": "enzyme activity, inhibitor", "setting": "10 µM", "quantity": "remaining activity", "value": "96%"}
{"SMILES": "C=C(C)[C@@H]1CC[C@]2(C(=O)O)CC[C@]3(C)[C@H](CC[C@@H]4[C@@]5(C)CC[C@H](O)C(C)(C)[C@@H]5CC[C@]43C)[C@@H]12", "target": "CDK7 with cyclin H", "test": "enzyme activity, inhibitor, ADP detection", "setting": "10 µM", "quantity": "inhibition", "value": "35.2%"}
{"SMILES": "CN(c1ccnc(CNc2nc(Nc3ccc4c(c3)CC(=O)N4)ncc2C(F)(F)F)n1)S(C)(=O)=O", "target": "CDK7", "test": "cell-free assay, competition with immobilised ligand", "setting": "1 µM", "quantity": "remaining binding", "value": "3.5%"}
{"SMILES": "CC(C)(C)c1nc2c(s1)c1nc(N)ncc1c1ccc(NS(=O)(=O)c3c(F)cccc3F)c(F)c12", "target": "CDK7 with cyclin H", "test": "enzyme activity, inhibitor, radiometric", "setting": "1 µM", "quantity": "remaining activity", "value": "123%"}
{"SMILES": "Cc1ccc(NC(=O)c2ccc(C)c(C(F)(F)F)c2)cc1C#Cc1nn(C2CCC(O)CC2)c2ncnc(N)c12 (centres unmarked)", "target": "CDK7", "test": "cell-free assay", "setting": "10 µM", "quantity": "remaining signal", "value": "103%"}
{"SMILES": "Cc1sc(C(=O)NC2COC2)cc1-n1cc(NC(=O)Nc2c(F)cccc2Cl)cn1", "target": "CDK7 with cyclin H", "test": "enzyme activity, inhibitor", "setting": "10 µM", "quantity": "remaining activity", "value": "103%"}
{"SMILES": "CC(C)(O)[C@H]1CC[C@H](Nc2ccc3ncc(-c4cccc(C(F)(F)F)c4)n3n2)CC1", "target": "CDK7 with cyclin H", "test": "enzyme activity, inhibitor", "setting": "1 µM", "quantity": "remaining activity", "value": "96.6%"}
{"SMILES": "C=C1CC[C@@H]2[C@](C)(CO)[C@H](O)CC[C@@]2(C)[C@@H]1CCC1=CCOC1=O", "target": "CDK7 with cyclin H", "test": "enzyme activity, inhibitor, ADP detection", "setting": "10 µM", "quantity": "inhibition", "value": "22.8%"}
{"SMILES": "Cc1cnc(NC2CCOCC2)nc1-n1cnc(C(=O)NC(CN)c2cc(F)cc(Cl)c2)c1 (centres unmarked)", "target": "CDK7", "test": "enzyme activity, inhibitor, radiometric", "setting": "1 µM", "quantity": "remaining activity", "value": "16%"}
{"SMILES": "CC[C@]12CCCN3CCc4c(n(c5ccccc45)[C@@](O)(C(=O)OC)C1)[C@@H]32", "target": "CDK7 with cyclin H", "test": "enzyme activity, inhibitor, ADP detection", "setting": "10 µM", "quantity": "inhibition", "value": "-20.8%"}
{"SMILES": "O=C1Nc2ccc(Cl)cc2C1=Cc1cc(Cl)c(O)c(Cl)c1", "target": "CDK7 with cyclin H", "test": "cell-free assay", "setting": "0.5 µM", "quantity": "remaining signal", "value": "96.7%"}
{"SMILES": "Cc1cc(=O)c2c(O)cc(O)cc2o1", "target": "CDK7 with cyclin H", "test": "enzyme activity, inhibitor, ADP detection", "setting": "10 µM", "quantity": "inhibition", "value": "29.4%"}
{"SMILES": "C[C@H](c1ccc(F)cc1)N(Cc1cccc(C(=O)O)c1)C(=O)c1cnc2ccccc2c1", "target": "CDK7", "test": "cell-free assay, competition with immobilised ligand", "setting": "1 µM", "quantity": "remaining binding", "value": "100%"}
{"SMILES": "O=c1cc(-c2ccccc2)oc2ccccc12", "target": "CDK7 with cyclin H", "test": "enzyme activity, inhibitor, ADP detection", "setting": "10 µM", "quantity": "inhibition", "value": "41.7%"}
{"SMILES": "O=C1NC(=O)c2cc(Nc3ccc(F)cc3)c(Nc3ccc(F)cc3)cc21", "target": "CDK7 with cyclin H", "test": "cell-free assay", "setting": "0.5 µM", "quantity": "remaining signal", "value": "100%"}
{"SMILES": "CS(=O)(=O)N1CCCC(NC(=O)[C@H](CCC2CCCCC2)NC(=O)c2ccc(CNc3ncnc4c3nnn4-c3ccccc3)cc2)C1 (some centres unmarked)", "target": "CDK7", "test": "cell-free assay, competition with immobilised ligand", "setting": "0.1 µM", "quantity": "remaining binding", "value": "100%"}
{"SMILES": "COc1c(-c2ccccc2)oc2c(ccc3occc32)c1=O", "target": "CDK7 with cyclin H", "test": "enzyme activity, inhibitor, ADP detection", "setting": "10 µM", "quantity": "inhibition", "value": "-0.1%"}
